Assays:
[1] = Partition coefficient (logP); assay type: physicochemical; settings: octanol/water
Summary of the method: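 Log P obtained by a correlation method at pH 6.5.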

[2] = Acid dissociation constant of the compound; assay type: ADME

Work on CC(C)C[C@H](O)[C@H](O)[C@@H](N)CC1CCCCC1 yielded a logP [1] of 1.86.

In the case of CC(C)C[C@H](O)[C@H](O)[C@H](CC1CCCCC1)NC(=O)[C@H](Cc1csc(N)n1)NC(=O)[C@H](Cc1ccccc1)NS(=O)(=O)N1CCOCC1, the logP [1] is reported as 3.01.

Compound CCCC[C@H](NC(=O)[C@H](Cc1ccccc1)n1cccc1)C(=O)N[C@@H](CC1CCCCC1)[C@@H](O)[C@@H](O)CC(C)C has a logP [1] of 4.9.

Work on CC(C)C[C@H](O)[C@H](O)[C@H](CC1CCCCC1)NC(=O)C[C@@H](NC(=O)OC(C)(C)C)C(=O)O yielded a logP [1] of 2.06 and a pKa [2] of 4.7.

In the case of CC(C)C[C@H](O)[C@H](O)[C@H](CC1CCCCC1)NC(=O)/C=C/c1ccccc1, the logP [1] is reported as 3.61.

CC(C)C[C@H](O)[C@H](O)[C@H](CC1CCCCC1)NC(=O)CN showed a logP [1] of 1.52 and a pKa [2] of 7.5.

CC(C)C[C@H](O)[C@H](O)[C@H](CC1CCCCC1)NC(=O)CCCCCc1ccccc1 gave a logP [1] of 4.66.

CC(C)C[C@H](O)[C@H](O)[C@H](CC1CCCCC1)NC(=O)[C@H](Cc1csc(N)n1)NC(=O)[C@H](Cc1ccccc1)NS(=O)(=O)N1CCN(C(=O)CCC(=O)O)CC1 gave a logP [1] of 2.03 and a pKa [2] of 5.9.

— ChEMBL document CHEMBL1128674, “Evaluation of physicochemical parameters important to the oral bioavailability of peptide-like compounds: implications for the synthesis of renin inhibitors” (J Med Chem, 1995)
